# Test system: not listed separately
# Assay: Ratio of maximum plasma concentration (C) measured ex vivo to that of IC50 of (10a or 10c) in rat treated intravenously with 10 mg/kg
# Type: functional
# Settings: route intravenous
# In short: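 Conscious rats, femorally catheterised 24 h earlier, dosed iv at 10 mg/kg. Arterial blood was sampled before and at intervals after dosing into EDTA, then centrifuged. Plasma was ultrafiltered through a 30 000 MW cutoff with 0.1 N HCl at 10 °C. Unbound active inhibitor in the ultrafiltrate was measured by GAAP/rat kidney membrane NEP assay and expressed relative to the IC50 of the active metabolite.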
row,SMILES,Ratio
1,O=C(O)CCNC(=O)[C@H](Cc1ccc(-c2ccccc2)cc1)NCP(=O)(OC1CCc2ccccc21)OC1CCc2ccccc21 (some centres not stated),41
2,Cc1cc(C)cc(OP(=O)(CN[C@@H](Cc2ccc(-c3ccccc3)cc2)C(=O)NCCC(=O)O)Oc2cc(C)cc(C)c2)c1,149
3,CCOC(=O)CCNC(=O)[C@H](Cc1ccc(-c2ccccc2)cc1)NCP(=O)(Oc1ccccc1)Oc1ccccc1,160
4,Cc1ccc(OP(=O)(CN[C@@H](Cc2ccc(-c3ccccc3)cc2)C(=O)NCCC(=O)O)Oc2ccc(C)c(C)c2)cc1C,40
5,CCOC(=O)CCNC(=O)C(Cc1ccc(-c2ccccc2)cc1)NCP(=O)(OC(OC(=O)CC)C(C)C)OC(OC(=O)CC)C(C)C (configuration not stated),503
6,CCOC(=O)CCNC(=O)C(Cc1ccc(-c2ccccc2)cc1)NCP(=O)(OCOC(=O)C(C)C)OCOC(=O)C(C)C (configuration not stated),535
7,O=C(CCNC(=O)[C@H](Cc1ccc(-c2ccccc2)cc1)NCP(=O)(Oc1ccccc1)Oc1ccccc1)OC1CCc2ccccc21 (some centres not stated),69
8,O=C(CCNC(=O)[C@H](Cc1ccc(-c2ccccc2)cc1)NCP(=O)(O)Oc1ccccc1)OCc1ccccc1,16
9,O=C(O)CCNC(=O)[C@H](Cc1ccc(-c2ccccc2)cc1)NCP(=O)(Oc1ccccc1)Oc1ccccc1,225
10,COc1cccc(OP(=O)(CN[C@@H](Cc2ccc(-c3ccccc3)cc2)C(=O)NCCC(=O)O)Oc2cccc(OC)c2)c1,240
11,CCCCCCCC(=O)OC(OP(=O)(O)CNC(Cc1ccc(-c2ccccc2)cc1)C(=O)NCCC(=O)OCC)C(C)C (configuration not stated),50
12,CC(C)c1ccc(OP(=O)(CN[C@@H](Cc2ccc(-c3ccccc3)cc2)C(=O)NCCC(=O)O)Oc2ccc(C(C)C)cc2)cc1,40
13,CCOC(=O)CCNC(=O)C(Cc1ccc(-c2ccccc2)cc1)NCP(=O)(OC(OC(=O)C(C)C)C(C)C)OC(OC(=O)C(C)C)C(C)C (configuration not stated),97
14,Cc1ccc(OP(=O)(CN[C@@H](Cc2ccc(-c3ccccc3)cc2)C(=O)NCCC(=O)O)Oc2ccc(C)cc2)cc1,31
15,CCCc1ccc(OP(=O)(CN[C@@H](Cc2ccc(-c3ccccc3)cc2)C(=O)NCCC(=O)O)Oc2ccc(CCC)cc2)cc1,18
16,CCOC(=O)CCNC(=O)C(Cc1ccc(-c2ccccc2)cc1)NCP(=O)(OC(OC(=O)CC)C1CCCCC1)OC(OC(=O)CC)C1CCCCC1 (configuration not stated),64
17,CCC(=O)OC(C)OP(=O)(CNC(Cc1ccc(-c2ccccc2)cc1)C(=O)NCCC(=O)O)OC(C)OC(=O)CC (configuration not stated),283
18,CCN(CC)C(=O)COC(=O)CCNC(=O)[C@H](Cc1ccc(-c2ccccc2)cc1)NCP(=O)(Oc1ccccc1)Oc1ccccc1,135
19,CCOC(=O)CCNC(=O)C(Cc1ccc(-c2ccccc2)cc1)NCP(=O)(OCOC(=O)C(C)(C)C)OCOC(=O)C(C)(C)C (configuration not stated),816
20,CCN(CC)C(=O)COC(=O)CCNC(=O)[C@H](Cc1ccc(-c2ccccc2)cc1)NCP(=O)(O)Oc1ccccc1,9
21,COc1ccc(OP(=O)(CN[C@@H](Cc2ccc(-c3ccccc3)cc2)C(=O)NCCC(=O)O)Oc2ccc(OC)cc2)cc1,5
22,CCC(=O)OC(OP(=O)(CNC(Cc1ccc(-c2ccccc2)cc1)C(=O)NCCC(=O)O)OC(OC(=O)CC)C(C)C)C(C)C (configuration not stated),380
23,O=C(CCNC(=O)[C@H](Cc1ccc(-c2ccccc2)cc1)NCP(=O)(Oc1ccccc1)Oc1ccccc1)OCc1ccccc1,75
24,O=C(O)CCNC(=O)[C@H](Cc1ccc(-c2ccccc2)cc1)NCP(=O)(O)Oc1ccccc1,41
25,CC(C)(C)C(=O)OCOP(=O)(CNC(Cc1ccc(-c2ccccc2)cc1)C(=O)NCCC(=O)O)OCOC(=O)C(C)(C)C (configuration not stated),322
26,CC(C)N(C(=O)COC(=O)CCNC(=O)[C@H](Cc1ccc(-c2ccccc2)cc1)NCP(=O)(O)Oc1ccccc1)C(C)C,5

# Target: T1, Neprilysin (Rattus norvegicus, UniProt P07861)
# T1 sequence (P07861 whole entry): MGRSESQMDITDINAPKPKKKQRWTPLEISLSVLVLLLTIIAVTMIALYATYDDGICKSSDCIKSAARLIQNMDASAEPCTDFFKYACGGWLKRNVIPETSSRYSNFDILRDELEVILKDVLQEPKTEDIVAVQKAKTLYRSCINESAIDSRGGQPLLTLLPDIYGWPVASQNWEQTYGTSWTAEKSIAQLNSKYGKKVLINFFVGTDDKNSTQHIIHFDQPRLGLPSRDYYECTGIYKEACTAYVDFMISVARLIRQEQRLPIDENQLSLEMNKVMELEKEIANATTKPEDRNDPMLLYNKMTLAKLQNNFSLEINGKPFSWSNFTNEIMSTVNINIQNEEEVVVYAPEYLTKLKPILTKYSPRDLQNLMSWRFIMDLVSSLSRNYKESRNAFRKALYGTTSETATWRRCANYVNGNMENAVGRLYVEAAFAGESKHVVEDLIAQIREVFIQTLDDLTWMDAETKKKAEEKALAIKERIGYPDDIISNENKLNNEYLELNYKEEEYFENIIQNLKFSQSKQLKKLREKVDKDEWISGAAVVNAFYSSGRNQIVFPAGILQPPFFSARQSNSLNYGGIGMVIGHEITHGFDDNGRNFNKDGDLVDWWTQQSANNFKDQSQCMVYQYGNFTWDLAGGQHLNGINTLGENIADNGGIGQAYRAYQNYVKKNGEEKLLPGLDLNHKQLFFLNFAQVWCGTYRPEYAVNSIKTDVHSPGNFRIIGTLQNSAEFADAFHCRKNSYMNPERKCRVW
# Assay: In vitro inhibition of Neutral endopeptidase (NEP) enzyme
# Settings: not given
row,SMILES,IC50
1,COP(=O)(O)CNC(Cc1ccc(-c2ccccc2)cc1)C(=O)NCCC(=O)O (configuration not stated),301 nM
2,O=C(O)CCCNC(=O)C(Cc1ccc(-c2ccccc2)cc1)NCP(=O)(O)O (configuration not stated),11 nM
3,C[C@H](NC(=O)C(Cc1ccc(-c2ccccc2)cc1)NCP(=O)(O)O)C(=O)O (some centres not stated),3 nM
4,O=C(O)CCNC(=O)C(Cc1ccc(-c2ccc(F)cc2)cc1)NCP(=O)(O)O (configuration not stated),14 nM
5,O=C(O)CCNC(=O)C(Cc1ccccc1)NCP(=O)(O)O (configuration not stated),1150 nM
6,O=C(O)CCNC(=O)C(Cc1ccc(-c2ccccc2)cc1)NCP(=O)(O)O (configuration not stated),4 nM
7,O=C(O)CCNC(=O)C(Cc1ccc(-c2ccccc2)cc1)NCP(=O)(O)OCc1ccccc1 (configuration not stated),1000 nM
8,O=C(O)CCNC(=O)C(Cc1ccccc1)CP(=O)(O)O (configuration not stated),207 nM
9,O=C(O)c1ccc(NC(=O)C(Cc2ccc(-c3ccccc3)cc2)NCP(=O)(O)O)cc1 (configuration not stated),10 nM
10,CCOP(=O)(CNC(Cc1ccc(-c2ccccc2)cc1)C(=O)NCCC(=O)O)OCC (configuration not stated),> 1000 nM
11,O=C(O)CCNC(=O)C(Cc1ccccc1)CP(=O)(O)OCCc1ccccc1 (configuration not stated),> 1000 nM
12,O=C(O)CCNC(=O)[C@@H](Cc1ccc(-c2ccccc2)cc1)NCP(=O)(O)O,1800 nM
13,O=C(O)CCNC(=O)[C@H](Cc1ccc(-c2ccccc2)cc1)NCP(=O)(O)O,1.9 nM
14,O=C(N[C@H](C(=O)O)c1ccccc1)C(Cc1ccc(-c2ccccc2)cc1)NCP(=O)(O)O (some centres not stated),2 nM
15,CCOC(=O)CCNC(=O)C(Cc1ccc(-c2ccccc2)cc1)NCP(=O)(O)O (configuration not stated),120 nM
16,O=C(O)CCNC(=O)C(Cc1ccccc1)OP(=O)(O)CCCCc1ccccc1 (configuration not stated),> 1000 nM
17,O=C(O)CNC(=O)C(Cc1ccc(-c2ccccc2)cc1)NCP(=O)(O)O (configuration not stated),5 nM
18,O=C(O)CCNC(=O)[C@H](Cc1ccc(-c2ccccc2)cc1)NCP(=O)(O)Oc1ccccc1,238 nM
19,O=C(O)CCNC(=O)C(Cc1ccccc1)OP(=O)(O)CCc1ccccc1 (configuration not stated),> 1000 nM
20,O=C(O)CCNC(=O)C(Cc1ccccc1)OP(=O)(O)CNC(=O)OCc1ccccc1 (configuration not stated),> 1000 nM
21,CC(C)C[C@H](NP(=O)(O)O[C@@H]1O[C@@H](C)[C@H](O)[C@@H](O)[C@H]1O)C(=O)N[C@@H](Cc1c[nH]c2ccccc12)C(=O)O [PHOSPHORAMIDON],27 nM

# Source: ChEMBL document CHEMBL1127330, “N-Phosphonomethyl dipeptides and their phosphonate prodrugs, a new generation of neutral endopeptidase (NEP, EC 3.4.24.11) inhibitors” (J Med Chem, 1994)
